Results as given in publication PMC7655718 (The Journal of antibiotics, 2020).
≈ marks a conversion by molar mass, not a printed value. Where two headings read alike, the source gives them in different places.

Experiments:
[1] = system: S. aureus ATCC 25923 (Sa23); test: MIC, microdilution with resazurin; format: cell-based; conditions: Staphylococcus aureus, ATCC25923, read-out: MIC Sa23
In short: (§1)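 Compounds dissolved in DMSO at 2 mg/mL. Overnight blood-agar colonies were suspended in PBS to 0.5 McFarland, then diluted in Mueller Hinton broth to about 1x10^6 cfu/mL with resazurin (1:1000 of 0.1% w/v stock). Twofold DMSO dilutions were added 1:40, giving 50 to 0.4 μg/mL at 2.5% DMSO. Incubation was 35 °C for 16-20 h. Blue/non-turbid wells counted as inhibited, pink/turbid as grown.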

[2] = system: S. aureus ATCC 25923 biofilm formation; test: Biofilm inhibition assay; format: cell-based, Staphylococcus aureus
In short: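 Blood-agar culture was suspended in PBS (0.5 McFarland), then diluted 1:100 in yeast extract casamino acid broth (about 1x10^6 cfu/mL). Compound at 2xMIC, MIC and 0.5xMIC was added before biofilm formation, in triplicate, with broth-only and bacteria+DMSO controls. Incubation was 35 °C for 24 h. Wells were PBS-washed, dried, stained with 0.1% crystal violet, solubilised in 33% acetic acid and read at 620 nm. % inhibition = [1−(ODcompound−ODbroth)/(ODdmso−ODbroth)]×100, from mean and SD.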

[3] = system: A. baumannii ATCC 747 (Ab47); test: MIC, microdilution with resazurin; format: cell-based, Acinetobacter baumannii; conditions: for MIC: Acinetobacter baumannii, ATCC747, read-out: MIC Ab47
In short: as §1

[4] = system: human embryonic kidney cell line (HEK293); test: Toxicity against HEK293 cell line; format: cell-based; conditions: for selectivity factor (IC50/MIC): HEK293 IC50 over MIC, as high as
[5] = system: S. aureus ATCC 33591 (Sa91); test: MIC, microdilution with resazurin; format: cell-based; conditions: Staphylococcus aureus, ATCC33591, read-out: MIC Sa91
In short: as §1

[6] = system: A. baumannii ATCC 19606 (type strain, Ab06); test: MIC and MBC; format: cell-based, Acinetobacter baumannii
In short: as §1

[7] = system: S. aureus ATCC 33592 (Sa92); test: MIC, microdilution with resazurin; format: cell-based; conditions: Staphylococcus aureus, ATCC33592, read-out: MIC Sa92
In short: as §1

[8] = system: tested Gram-positive bacterial strains; test: MIC, text summary over tested Gram-positive strains; format: cell-based; conditions: for MIC: read-out: MIC value as low as
[9] = system: S. aureus BAA-2312 (Sa12); test: MIC, microdilution with resazurin; format: cell-based; conditions: Staphylococcus aureus, BAA2312, read-out: MIC Sa12
In short: as §1

[10] = system: S. epidermidis 700296 (Se); test: MIC, microdilution with resazurin; format: cell-based; conditions: Staphylococcus epidermidis, read-out: MIC Se
In short: as §1

[11] = system: S. aureus ATCC 700699 (Sa99); test: MIC, microdilution with resazurin; format: cell-based; conditions: Staphylococcus aureus, ATCC700699, read-out: MIC Sa99
In short: as §1

[12] = system: S. aureus ATCC 25923 preformed biofilm; test: Biofilm destruction assay; format: cell-based, Staphylococcus aureus; conditions: 2xMIC
In short: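 Biofilm was first grown in 96-well plates for 24 h at 35 °C and washed with PBS to remove unadhered cells. Fresh yeast extract casamino acid broth was added with compound at 2xMIC, MIC or 0.5xMIC, or DMSO, in triplicate, plus broth-only wells. Incubation was 35 °C for 24 h. Crystal violet was stained, solubilised and read at 620 nm. % destruction = [1−(ODcompound−ODbroth)/(ODdmso−ODbroth)]×100, from triplicate means.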

[13] = system: B. subtilis ATCC 6623 (Bs); test: MIC, microdilution with resazurin; format: cell-based, Bacillus subtilis; conditions: Bacillus subtilis, ATCC6623, read-out: MIC Bs
[14] = system: S. aureus ATCC 33599 (MRSA); test: BacLight membrane permeability assay; format: cell-based, Staphylococcus aureus; conditions: versus positive control vancomycin
[15] = system: S. aureus ATCC 33599 (MRSA); test: Time kill assay; format: cell-based, Staphylococcus aureus
In short: (§2)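 Growth curves by optical density set the log phase. Log-phase bacteria (about 2 h shaking in Mueller Hinton broth II) were diluted in warm broth to about 3x10^6 cfu/mL. They were exposed to compound at 4xMIC (other multiples where indicated), in triplicate, at 35 °C. Colistin (A. baumannii) or vancomycin (S. aureus) and DMSO were included. Samples at 0, 2, 4, 6, 8, 10, 12 and 24 h were counted by drop plate on blood agar (18-24 h, 35 °C). Log cfu/mL was plotted against time.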

[16] = system: S. aureus ATCC 33599 (MRSA); test: MIC and MBC; format: cell-based, Staphylococcus aureus; set-up: MBC as multiple of the MIC: unit not given beside the values; conditions: for MBC / MIC: Staphylococcus aureus, ATCC33599|MRSA
In short: as §1

A. baumannii ATCC 19606 = test: Time kill assay; format: cell-based, Acinetobacter baumannii; conditions: 4xMIC
In short: as §2

[17] = system: A. baumannii ATCC BAA-1605 (Ab05); test: MIC, microdilution with resazurin; format: cell-based, Acinetobacter baumannii
In short: as §1

[18] = Acinetobacter baumannii, ATCC19606, read-out: MIC Ab06
[19] = MIC and 0.5xMIC tested, 24 hours

| Compound | MIC [1] | MIC [3] | selectivity factor (IC50/MIC) [4] | MIC [5] | MIC [6, 18] | MIC [7] | antimicrobial activity against the tested strains [8] | MIC [9] | MIC [10] | MIC [11] | MIC [13] | membrane disruption activity, PI/SYTO-9 ratio [14] | time kill effect ([15]; 4xMIC, 24 hours at 35 °C) | MBC [16] | MIC [16] | MIC [8] | destruction of preformed biofilm [12, 19] | further results |
| --- | --- | --- | --- | --- | --- | --- | --- | --- | --- | --- | --- | --- | --- | --- | --- | --- | --- | --- |
| O=C(O)c1ccc(-n2cc(/C=N/Nc3cc(F)ccc3F)c(-c3ccc4ccccc4c3)n2)cc1 [Compound 19] | 1.56 µg/mL (≈ 3.33 µM) | > 50 µg/mL | ≤ 48.7 | 3.12 µg/mL (≈ 6.67 µM) | > 50 µg/mL | 1.56 µg/mL (≈ 3.33 µM) | enhanced activity against all the tested strains | 3.12 µg/mL (≈ 6.67 µM) | 3.12 µg/mL (≈ 6.67 µM) | 0.78 µg/mL (≈ 1.67 µM) | 3.12 µg/mL (≈ 6.67 µM) | more potent membrane disruption activity than vancomycin | – | – | – | – | – | inhibition of biofilm formation ([2]; 2xMIC, MIC and 0.5xMIC concentrations, 24 hours): most effective compound; destruction of preformed biofilm [12]: potent activity |
| O=C(O)c1ccc(-n2cc(/C=N/Nc3ccc(Cl)cc3Cl)c(-c3ccc4ccccc4c3)n2)cc1 [Compound 20] | 3.12 µg/mL (≈ 6.23 µM) | > 50 µg/mL | ≤ 48.7 | 6.25 µg/mL (≈ 12.5 µM) | > 50 µg/mL | 0.78 µg/mL (≈ 1.56 µM) | enhanced activity against all the tested strains | 3.12 µg/mL (≈ 6.23 µM) | 3.12 µg/mL (≈ 6.23 µM) | 0.78 µg/mL (≈ 1.56 µM) | 3.12 µg/mL (≈ 6.23 µM) | more potent membrane disruption activity than vancomycin | mild bactericidal effect | 6.25 µg/mL (≈ 12.5 µM) | 0.78 µg/mL (≈ 1.56 µM) | – | – | time kill effect ([15]; 8xMIC): strongly bactericidal; time to kill all bacteria ([15]; 8xMIC): ≤ 4 h; MBC as multiple of the MIC ([16]; S. aureus ATCC 33599 (MRSA)): 8 |
| O=C(O)c1ccc(-n2cc(/C=N/Nc3c(F)c(F)cc(F)c3F)c(-c3ccc4ccccc4c3)n2)cc1 [Compound 23] | 3.12 µg/mL (≈ 6.19 µM) | > 50 µg/mL | – | > 50 µg/mL | > 50 µg/mL | 1.56 µg/mL (≈ 3.09 µM) | – | > 50 µg/mL | > 50 µg/mL | 1.56 µg/mL (≈ 3.09 µM) | 3.12 µg/mL (≈ 6.19 µM) | – | – | 12.5 µg/mL (≈ 24.8 µM) | 1.56 µg/mL (≈ 3.09 µM) | ≥ 0.78 µg/mL | – | toxicity for HEK293 [4]: selective toxicity for bacterial cells |
| O=C(O)c1ccc(-n2cc(/C=N/Nc3ccc(C(F)(F)F)cc3)c(-c3ccc4ccccc4c3)n2)cc1 [Compound 25] | 0.78 µg/mL (≈ 1.56 µM) | > 50 µg/mL | – | 25 µg/mL (≈ 50 µM) | > 50 µg/mL | 0.78 µg/mL (≈ 1.56 µM) | – | 12.5 µg/mL (≈ 25 µM) | 25 µg/mL (≈ 50 µM) | 0.78 µg/mL (≈ 1.56 µM) | 1.56 µg/mL (≈ 3.12 µM) | – | – | 25 µg/mL (≈ 50 µM) | 0.78 µg/mL (≈ 1.56 µM) | ≥ 0.78 µg/mL | excellent ability to eliminate the preformed biofilms | inhibition of biofilm formation ([2]; 2xMIC): potent biofilm inhibition activity |
| CN[C@H](CC(C)C)C(=O)N[C@H]1C(=O)N[C@@H](CC(N)=O)C(=O)N[C@H]2C(=O)N[C@H]3C(=O)N[C@H](C(=O)N[C@H](C(=O)O)c4cc(O)cc(O)c4-c4cc3ccc4O)[C@H](O)c3ccc(c(Cl)c3)Oc3cc2cc(c3O[C@@H]2O[C@H](CO)[C@@H](O)[C@H](O)[C@H]2O[C@H]2C[C@](C)(N)[C@H](O)[C@H](C)O2)Oc2ccc(cc2Cl)[C@H]1O [VC, vancomycin, reference compound] | 1.56 µg/mL (≈ 1.08 µM) | > 50 µg/mL | – | 3.12 µg/mL (≈ 2.16 µM) | > 50 µg/mL | 0.39 µg/mL (≈ 0.269 µM) | – | 0.78 µg/mL (≈ 0.538 µM) | 3.12 µg/mL (≈ 2.16 µM) | 3.12 µg/mL (≈ 2.16 µM) | 0.195 µg/mL (≈ 0.135 µM) | – | mildly bactericidal | 6.25 µg/mL (≈ 4.31 µM) | 3.12 µg/mL (≈ 2.16 µM) | – | almost failed to show any activity | inhibition of biofilm formation ([2]; 0.5xMIC): weak inhibition; inhibition of biofilm formation ([2]; 2xMIC and MIC concentration): potent inhibition; time until bacteria were eliminated ([15]; 4xMIC): ≤ 8 h |
| colistin [reference compound] | – | – | – | – | – | – | – | – | – | – | – | – | – | – | – | – | – | time to completely kill the starting population (A. baumannii ATCC 19606): ≤ 4 h; time kill effect (A. baumannii ATCC 19606; 24 hours at 35 °C): immediate bactericidal effect; MIC Ab47 ([3]; A. baumannii ATCC 747): 1.56 µg/mL; MIC Ab06 ([6]; A. baumannii ATCC 19606 (type strain)): 3.125 µg/mL; MIC ([6]; A. baumannii ATCC 19606, Table 2): 3.125 µg/mL; MBC ([6]; A. baumannii ATCC 19606, concentration killing 99.9% or greater): 6.25 µg/mL; MIC Ab05 [17]: 3.125 µg/mL |
